Measured values published in ChEMBL document CHEMBL2429741 (J Med Chem, 2013).

Legend:
[1] = Inhibition of Escherichia coli IspC by photometric assay
Procedure, shortened: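 NADPH-coupled photometric read at 340 nm, room temperature. Inhibitor 1:3 dilutions over about 200–0.003 μM. Started with 1-deoxy-D-xylulose 5-phosphate, final 0.5–5.0 mM. IC50 from nonlinear regression of ≥8 points, mean ± SD; generally 2–3 independent determinations.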

[2] = test system: Plasmodium falciparum; experiment: Antimicrobial activity against chloroquine-resistant blood stage forms of Plasmodium falciparum Dd2 after 3 days by HRP2-based ELISA; format: functional, organism-based; settings: Dd2, 72 h
Procedure, shortened: (§1)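 Sorbitol-synchronized ring-stage parasites (0.05% parasitemia, 1.5% hematocrit, O Rh+ erythrocytes) in RPMI 1640/HEPES/glutamine/gentamycin/0.5% Albumax, 37 °C, 5% CO2, 5% O2. Added to plates precoated with 3-fold compound dilutions from DMSO stocks; 3-day incubation; plates freeze-thawed twice; HRP2 ELISA. Chloroquine control each run. IC50 from nonlinear regression of log concentration-response; mean of two independent duplicate determinations.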

[3] = target: T1, 1-deoxy-D-xylulose 5-phosphate reductoisomerase (Mycobacterium tuberculosis, UniProt P9WNS1); experiment: Inhibition of Mycobacterium tuberculosis IspC by photometric assay
T1 sequence (P9WNS1 whole entry): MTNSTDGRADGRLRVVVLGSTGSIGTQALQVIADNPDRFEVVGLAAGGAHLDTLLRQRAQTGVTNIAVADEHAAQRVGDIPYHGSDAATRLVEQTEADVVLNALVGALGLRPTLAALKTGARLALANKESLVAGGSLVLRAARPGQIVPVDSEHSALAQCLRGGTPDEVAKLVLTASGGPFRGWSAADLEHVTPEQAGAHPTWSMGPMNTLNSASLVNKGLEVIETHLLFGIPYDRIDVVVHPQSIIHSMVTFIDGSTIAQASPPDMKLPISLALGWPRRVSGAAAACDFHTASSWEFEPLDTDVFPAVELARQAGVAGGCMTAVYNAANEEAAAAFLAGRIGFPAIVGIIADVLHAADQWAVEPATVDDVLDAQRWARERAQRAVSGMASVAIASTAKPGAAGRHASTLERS
Procedure, shortened: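 Photometric NADPH-consumption assay at pH 7.6 (Tris) with 5 mM MgCl2, 5 mM DTT, 0.5 mM NADPH and 0.02 U IspC. Inhibitor 1:3 series covered about 200–0.003 μM. Started with 1-deoxy-D-xylulose 5-phosphate (0.5–5.0 mM final); A340 read at room temperature.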

[4] = test system: Plasmodium falciparum; experiment: Antimicrobial activity against chloroquine-sensitive blood stage forms of Plasmodium falciparum 3D7 after 3 days by HRP2-based ELISA; format: functional, organism-based; settings: 3D7, 72 h; procedure, shortened: as §1
[5] = Inhibition of Plasmodium falciparum IspC expressed in recombinant Escherichia coli M15 by photometric assay
Procedure, shortened: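 His-tagged enzyme from E. coli M15 pREP4 pQEIspCplasart20, induced with 1 mM IPTG overnight at 30 °C, Ni-imidazole purified, about 95% pure. Inhibitor 1:3 over about 200–0.003 μM. DXP start, final 0.5–5.0 mM. 340 nm, room temperature. Nonlinear-regression IC50, ≥8 points.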

Compound	IC50 [1]	IC50 [2]	IC50 [3]	IC50 [4]	IC50 [5]	Ki [5]
O=C(CCC(c1ccc(F)c(F)c1)P(=O)(O)O)NO (stereo unspecified)	0.178 µM	0.065 µM	3.4 µM	0.075 µM	0.0039 µM	
CN(O)C(=O)CCC(c1cccc2ccccc12)P(=O)(O)O (stereo unspecified)	3.83 µM		13 µM		0.0094 µM	
CN(O)C(=O)CCC(c1ccc(F)c(F)c1)P(=O)(O)O (stereo unspecified)	0.117 µM	0.04 µM	0.77 µM	0.122 µM	0.0034 µM	
CN(O)C(=O)CCC(c1ccc(Cl)c(Cl)c1)P(=O)(O)O (stereo unspecified)	0.208 µM		0.28 µM		0.0028 µM	
CN(O)C(=O)CCC(c1ccccc1)P(=O)(O)O (stereo unspecified)	0.243 µM	0.074 µM	2 µM	0.09 µM	0.0031 µM	
Cc1ccc(C(CCC(=O)N(C)O)P(=O)(O)O)cc1 (stereo unspecified)	0.286 µM		1.8 µM		0.014 µM	
CN(O)C(=O)COC(c1ccccc1)P(=O)(O)O (stereo unspecified)	0.94 µM		16 µM		0.037 µM	
CN(O)C(=O)COC(c1cccc2ccccc12)P(=O)(O)O (stereo unspecified)	4.6 µM		15 µM		0.039 µM	
CN(O)C(=O)COC(c1ccc(F)c(F)c1)P(=O)(O)O (stereo unspecified)	0.24 µM		4.6 µM		0.012 µM	
CN(O)C(=O)COC(c1ccc(Cl)c(Cl)c1)P(=O)(O)O (stereo unspecified)	0.2 µM		1.6 µM		0.014 µM	
Cc1ccc(C(OCC(=O)N(C)O)P(=O)(O)O)cc1 (stereo unspecified)	0.32 µM		4 µM		0.025 µM	
O=C(COC(c1ccccc1)P(=O)(O)O)NO (stereo unspecified)	20 µM		466 µM		1.5 µM	
CN(O)C(=O)CS[C@@H](c1ccccc1)P(=O)(O)O	0.0051 µM		0.12 µM		0.0094 µM	0.0017 µM
CN(O)C(=O)CS[C@H](c1ccccc1)P(=O)(O)O	4 µM		83 µM		12 µM	2.2 µM
O=C(CCC(c1ccccc1)P(=O)(O)O)NO (stereo unspecified)	0.592 µM	0.57 µM	14 µM	0.4 µM	0.012 µM	
O=C(COC(c1ccc(F)c(F)c1)P(=O)(O)O)NO (stereo unspecified)	49 µM		> 500 µM	> 50 µM	3.9 µM	
CN(O)C(=O)CSC(c1ccccc1)P(=O)(O)O (racemic)	0.0082 µM	0.075 µM	0.28 µM	0.03 µM	0.024 µM	0.0044 µM
CN(O)C(=O)CSC(c1ccc(F)c(F)c1)P(=O)(O)O (racemic)	0.0085 µM	0.088 µM	0.042 µM	0.111 µM	0.014 µM	
CN(O)C(=O)CSC(c1ccc(Cl)c(Cl)c1)P(=O)(O)O (racemic)	0.0059 µM	0.085 µM	0.0092 µM	0.091 µM	0.0045 µM	
CN(O)C(=O)CSC(c1cccc2ccccc12)P(=O)(O)O (racemic)	0.14 µM	0.51 µM	0.55 µM	0.38 µM	0.0098 µM	
Cc1ccc(C(SCC(=O)N(C)O)P(=O)(O)O)cc1 (racemic)	0.033 µM	0.095 µM	0.11 µM	0.111 µM	0.018 µM	
O=C(CSC(c1ccccc1)P(=O)(O)O)NO (racemic)	0.6 µM	3.77 µM	15 µM	2.9 µM	0.11 µM	
O=C(CSC(c1ccc(F)c(F)c1)P(=O)(O)O)NO (racemic)	0.077 µM	0.33 µM	1.7 µM	0.16 µM	0.015 µM	
O=C(CSC(c1ccc(Cl)c(Cl)c1)P(=O)(O)O)NO (racemic)	0.044 µM	0.87 µM	0.72 µM	0.54 µM	0.2 µM	
O=CN(O)CCCP(=O)(O)O [FOSMIDOMYCIN]	0.221 µM					
